Active and inactive are the calls of the source. Unless noted, the calls are words filed in the database; no cut-off is given here.

The values that follow come from ChEMBL document CHEMBL3407471, “Development of potent inhibitors of pyocyanin production in Pseudomonas aeruginosa” (J Med Chem, 2015).

In series [1] the test system is Pseudomonas aeruginosa. In words: Inhibition of quorum sensing activity in wild-type Pseudomonas aeruginosa PA14 assessed as inhibition of pyocyanin production at 100 uM by spectrophotometry relative to control. It counts as functional. Summed up: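 Wild-type P. aeruginosa PA14 cultures exposed to compound at 100 μM. Pyocyanin read as absorbance at 695 nm. Efficacy scaled so that wild-type pyocyanin level = 0% and absorbance equal to background medium = 100%.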

Series [2] deals with Escherichia coli. In words: Antagonist activity at LasR in Escherichia coli assessed as reduction of AHL-induced GFP production at 100 uM.
In series [3] the test system is Escherichia coli. In words: Agonist activity at LasR in Escherichia coli at 100 uM.
Series [4] relates to Escherichia coli. In words: Antagonist activity at RhlR in Escherichia coli assessed as reduction of AHL-induced GFP production at 100 uM.
The subject of series [5] is Pseudomonas aeruginosa. In words: Antimicrobial activity against wild-type Pseudomonas aeruginosa PA14. It counts as functional.
Series [6] concerns Pseudomonas aeruginosa. In words: Inhibition of quorum sensing activity in wild-type Pseudomonas aeruginosa PA14 assessed as inhibition of pyocyanin production by spectrophotometry relative to control. The series is classed as functional. The method in brief:
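Pyocyanin produced by wild-type PA14, read by absorbance at 695 nm, across a range of compound levels. IC50 derived from the dose–response.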

The subject of series [7] is Escherichia coli. As to the kind of experiment: Agonist activity at RhlR in Escherichia coli at 100 uM.
For series [8], the system named is Pseudomonas aeruginosa. In words: Inhibition of pyocyanin production in wild-type Pseudomonas aeruginosa PA14 assessed as down regulation of fumC relative to control. The series is classed as functional. Summed up: (§1)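 Wild-type PA14 cultures treated with compound, and a DMSO-treated culture served as control. RNA extracted and analysed by microarray. Genes counted as changed when expression differed by more than 2-fold.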

Series [9] deals with Pseudomonas aeruginosa. As to the kind of experiment: Inhibition of pyocyanin production in wild-type Pseudomonas aeruginosa PA14 assessed as down regulation of mexI relative to control. It counts as functional. The method in brief: as §1
In series [10] the test system is Pseudomonas aeruginosa. As to the kind of experiment: Inhibition of pyocyanin production in wild-type Pseudomonas aeruginosa PA14 assessed as down regulation of ahpF relative to control. The series is classed as functional. The method in brief:
as §1

In series [11] the test system is Pseudomonas aeruginosa. As to the kind of experiment: Inhibition of pyocyanin production in wild-type Pseudomonas aeruginosa PA14 assessed as down regulation of mexG relative to control. It counts as functional. The method in brief: as §1
The test system of series [12] is Pseudomonas aeruginosa. In words: Inhibition of pyocyanin production in wild-type Pseudomonas aeruginosa PA14 assessed as down regulation of trxB2 relative to control. The series is classed as functional. The method in brief:
as §1

For series [13], the system named is Pseudomonas aeruginosa. As to the kind of experiment: Inhibition of pyocyanin production in wild-type Pseudomonas aeruginosa PA14 assessed as down regulation of katB relative to control. The series is classed as functional. Summed up: as §1
The subject of series [14] is Pseudomonas aeruginosa. As to the kind of experiment: Inhibition of pyocyanin production in wild-type Pseudomonas aeruginosa PA14 assessed as down regulation of PA14_21530 relative to control. It counts as functional. Summed up: as §1
Series [15] has as its system Escherichia coli. As to the kind of experiment: Competitive binding to RhlR in Escherichia coli at 100 to 500 uM. Summed up:
(§2)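 Competition format: compound at 100 μM and 500 μM combined with increasing amounts of the receptor's native AHL (LasR or RhlR). Receptor response compared with a DMSO control.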

Series [16] deals with Pseudomonas aeruginosa. As to the kind of experiment: Inhibition of pyocyanin production in wild-type Pseudomonas aeruginosa PA14 assessed as down regulation of PA14_16310 relative to control. It counts as functional. The method in brief:
as §1

Series [17] deals with Pseudomonas aeruginosa. As to the kind of experiment: Inhibition of pyocyanin production in wild-type Pseudomonas aeruginosa PA14 assessed as down regulation of opmD relative to control. The series is classed as functional. Summed up: as §1
In series [18] the test system is Pseudomonas aeruginosa. As to the kind of experiment: Inhibition of pyocyanin production in wild-type Pseudomonas aeruginosa PA14 assessed as down regulation of PA14_22320 relative to control. The series is classed as functional. The method in brief: as §1
Series [19] has as its system Pseudomonas aeruginosa. In words: Inhibition of pyocyanin production in wild-type Pseudomonas aeruginosa PA14 assessed as down regulation of PA14_58040 relative to control. It counts as functional. The method in brief:
as §1

Series [20] has as its system Pseudomonas aeruginosa. As to the kind of experiment: Inhibition of pyocyanin production in wild-type Pseudomonas aeruginosa PA14 assessed as down regulation of katA relative to control. The series is classed as functional. The method in brief: as §1
Series [21] relates to Pseudomonas aeruginosa. In words: Inhibition of pyocyanin production in wild-type Pseudomonas aeruginosa PA14 assessed as down regulation of PA14_03090 relative to control. It counts as functional. Summed up: as §1
The subject of series [22] is Pseudomonas aeruginosa. As to the kind of experiment: Inhibition of pyocyanin production in wild-type Pseudomonas aeruginosa PA14 assessed as down regulation of PA14_35160 relative to control. The series is classed as functional. The method in brief: as §1
The subject of series [23] is Escherichia coli. In words: Competitive binding to LasR in Escherichia coli at 100 to 500 uM. The method in brief:
as §2

In series [24] the test system is Pseudomonas aeruginosa. In words: Inhibition of pyocyanin production in wild-type Pseudomonas aeruginosa PA14 assessed as down regulation of PA14_51830 relative to control. It counts as functional. The method in brief:
as §1

The test system of series [25] is Pseudomonas aeruginosa. In words: Inhibition of pyocyanin production in wild-type Pseudomonas aeruginosa PA14 assessed as down regulation of mexH relative to control. It counts as functional. Summed up:
as §1

Series [26] relates to Pseudomonas aeruginosa. In words: Antibiofilm activity against wild-type static Pseudomonas aeruginosa PA14 at 100 uM by spectrophotometry. The series is classed as functional.
The nature of series [27]: Effect on pyocyanin oxidation state in cell free culture fluid up to 17 hrs by spectrophotometry. The series is classed as ADME. The method in brief: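 Cell-free culture fluids already containing pyocyanin incubated with compound, to test for a change in pyocyanin oxidation state independent of its production.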

One may read the IC50 as the midpoint of a concentration-inhibition curve. Consider `CCCCCCCCCCCC(=O)Nc1ccnc(F)c1`, for which, in series [1], the Efficacy amounted to 70%. For the same compound, the outcome in series [2], in [3], in [4], in series [5] and in [7] was inactive. The IC50 in series [6] was 4.4 µM.
On to `O=C(CCCCCOc1cccc(Br)c1)Nc1ccnc(C(F)(F)F)c1`, for which the “fold change (FC)” value came out at 2.71 in [8]; 2.84 in series [9]; 33.03 in series [10]; 2.68 in [11]; 27.79 in series [12]; 4.15 in [13]. Besides, the “fold change (FC)” value is 44.39 in series [14]; 3.27 in series [16]; 2.5 in series [17]; 35.99 in series [18]; 5.67 in series [19]; 20.8 in series [20]. For the same compound, the “fold change (FC)” value in [21] was found to be 14.35; in series [22] it was 4.93; in series [24], 5.6; in [25], 2.93. In series [1], the Efficacy came out at 99%. The result in series [2], in [15], in series [3], in series [4], in [5] and in series [23] was inactive. Moreover, the result in series [7] and in series [26] was inactive. Besides, the IC50 in series [6] was 2.7 µM.
As for `O=C(CCCCCOc1cccc(F)c1)Nc1ccnc(C(F)(F)F)c1`, the Efficacy in [1] is recorded as 103%. Further, the result in series [2], in [3], in [4], in series [5] and in [7] was inactive. The IC50 in series [6] is 6.3 µM.
`CCCCCCCCCC(=O)CC(=O)Nc1ccncc1`: the Efficacy in series [1] was 63%. Further, the outcome in series [2], in series [3], in series [4], in series [5] and in [7] was inactive. Also, in series [27], the Stability entry is reported as “Stable”. In series [6], the IC50 came out at 0.16 µM.
Consider `O=C(CCCCCOc1cccc(O)c1)Nc1ccnc(C(F)(F)F)c1`, for which, in [1], the Efficacy was 70%. In addition, the outcome in series [5] was inactive.
The corresponding values for `O=C(CCCCCOc1cccc(Br)c1)Nc1ccnc(Cl)c1` are 89% and “inactive”.
Taken in the same sequence, the figures for `O=C(CCCCCOc1ccc(F)cc1)Nc1ccnc(C(F)(F)F)c1` were 54% and “inactive”.
